From ChEMBL document CHEMBL1629636, “In vitro susceptibility of Borrelia spielmanii to antimicrobial agents commonly used for treatment of Lyme disease” (2009)
Converted amounts (≈) assume the structure as drawn.

What was measured:
[1] = tested on: Borrelia afzelii; assay: Antimicrobial activity against Borrelia afzelii isolate G600 after 72 hrs by colorimetric assay; assay type: functional; conditions: Borreliella afzelii, isolate G600, 72 h
In short: (§1)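 Tested in microtiter trays preloaded with lyophilized antibiotics; clinical isolates were low-passage (10 to 20 passages). MIC was read by colorimetric assay after 72 h. MBC was defined as 100% killing in liquid medium at 72 h: aliquots from vials showing no growth were diluted 1:1,000 in BSK and checked for regrowth after 3 weeks of subculture. Values are medians of three independent experiments on separate days.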

[2] = tested on: Borrelia afzelii; assay: Antimicrobial activity against Borrelia afzelii isolate G1039 after 72 hrs by colorimetric assay; assay type: functional; conditions: Borreliella afzelii, isolate G1039, 72 h; in short: as §1
[3] = tested on: Borrelia afzelii; assay: Antimicrobial activity against Borrelia afzelii isolate FEM1 after 72 hrs by colorimetric assay; assay type: functional; conditions: Borreliella afzelii, isolate FEM1, 72 h; in short: as §1
[4] = tested on: Borrelia spielmanii; assay: Antimicrobial activity against Borrelia spielmanii isolate TIsar3 after 72 hrs by colorimetric assay; assay type: functional; conditions: Borreliella spielmanii, isolate TIsar3, 72 h; in short: as §1
[5] = tested on: Borrelia garinii; assay: Antimicrobial activity against Borrelia garinii isolate M2094 after 72 hrs by colorimetric assay; assay type: functional; conditions: Borreliella garinii, isolate M2094, 72 h; in short: as §1
[6] = tested on: Borrelia spielmanii; assay: Antimicrobial activity against Borrelia spielmanii isolate PMai after 72 hrs by colorimetric assay; assay type: functional; conditions: Borreliella spielmanii; in short: as §1
[7] = tested on: Borrelia spielmanii; assay: Antimicrobial activity against Borrelia spielmanii isolate PJes after 72 hrs by colorimetric assay; assay type: functional; conditions: Borreliella spielmanii; in short: as §1
[8] = Antimicrobial activity against Borrelia burgdorferi B31 after 72 hrs by colorimetric assay; assay type: functional; conditions: Borreliella burgdorferi; in short: as §1
[9] = tested on: Borrelia spielmanii; assay: Antimicrobial activity against Borrelia spielmanii isolate TIsar2 after 72 hrs by colorimetric assay; assay type: functional; conditions: Borreliella spielmanii, isolate TIsar2, 72 h; in short: as §1
[10] = tested on: Borrelia spielmanii; assay: Antimicrobial activity against Borrelia spielmanii isolate PC-Eq17 after 72 hrs by colorimetric assay; assay type: functional; conditions: Borreliella spielmanii, isolate PC-Eq17, 72 h; in short: as §1
[11] = Antimicrobial activity against Borrelia spielmanii A14S after 72 hrs by colorimetric assay; assay type: functional; conditions: Borreliella spielmanii
In short: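 Low-passage isolates (10 to 20 passages) grown in BSK medium were tested in microtiter trays precoated with lyophilized antimicrobials. MIC was read colorimetrically after 72 h. Independent experiments were run on three different days, and the MIC reported is the median of the three.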

[12] = tested on: Borrelia garinii; assay: Antimicrobial activity against Borrelia garinii isolate G1 after 72 hrs by colorimetric assay; assay type: functional; conditions: Borreliella garinii, isolate G1, 72 h; in short: as §1
[13] = tested on: Borrelia burgdorferi; assay: Antimicrobial activity against Borrelia burgdorferi isolate LW2 after 72 hrs by colorimetric assay; assay type: functional; conditions: Borreliella burgdorferi, isolate LW2, 72 h; in short: as §1
[14] = tested on: Borrelia spielmanii; assay: Antimicrobial activity against Borrelia spielmanii isolate PAnz after 72 hrs by colorimetric assay; assay type: functional; conditions: Borreliella spielmanii; in short: as §1
[15] = tested on: Borrelia garinii; assay: Antimicrobial activity against Borrelia garinii isolate PSth after 72 hrs by colorimetric assay; assay type: functional; conditions: Borreliella garinii; in short: as §1
[16] = tested on: Borrelia spielmanii; assay: Antimicrobial activity against Borrelia spielmanii isolate PSig2 after 72 hrs by colorimetric assay; assay type: functional; conditions: Borreliella spielmanii, isolate PSig2, 72 h; in short: as §1
[17] = tested on: Borrelia spielmanii; assay: Antimicrobial activity against Borrelia spielmanii isolate PMew after 72 hrs by colorimetric assay; assay type: functional; conditions: Borreliella spielmanii; in short: as §1
[18] = tested on: Staphylococcus aureus; assay: Antimicrobial activity against Staphylococcus aureus ATCC 29213 after 72 hrs by colorimetric assay; assay type: functional; conditions: ATCC 29213, 72 h
In short: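 Quality-control MIC followed the CLSI method with two changes: BSK medium was used, and the antibiotic-medium preparation was preincubated for 48 h before testing. Tests were run on three different days, and the MIC reported is the median of the three.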

[19] = tested on: Borrelia spielmanii; assay: Antimicrobial activity against Borrelia spielmanii isolate PHap after 72 hrs by colorimetric assay; assay type: functional; conditions: Borreliella spielmanii; in short: as §1
[20] = tested on: Borrelia; assay: Antimicrobial activity against Borrelia clinical isolate after 72 hrs by colorimetric assay; assay type: functional; conditions: for MIC90: Borrelia, 72 h; in short: as §1
[21] = tested on: Borrelia spielmanii; assay: Antimicrobial activity against Borrelia spielmanii isolate PC-Eq17 after 120 hrs by colorimetric assay; assay type: functional; conditions: Borreliella spielmanii, isolate PC-Eq17, 120 h
[22] = tested on: Borrelia spielmanii; assay: Antimicrobial activity against Borrelia spielmanii isolate PC-Eq17 assessed as reduction in bacterial count at 2 ug/ml after 72 hrs; assay type: functional, Borreliella spielmanii; set-up: scale not given: the % may be the effect or the level left
In short: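 Time-kill assay: the isolate was exposed to ceftriaxone for up to 120 h. Growth was followed by conventional counts of morphologically intact motile cells and compared with a drug-free growth control. Values are means of two independent experiments run on different days.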

In the case of `CC[C@H]1OC(=O)[C@H](C)[C@@H](O[C@H]2C[C@@](C)(OC)[C@@H](O)[C@H](C)O2)[C@H](C)[C@@H](O[C@@H]2O[C@H](C)C[C@H](N(C)C)[C@H]2O)[C@](C)(O)C[C@@H](C)C(=O)[C@H](C)[C@@H](O)[C@]1(C)O` [ERYTHROMYCIN], the MBC [1] is reported as 2 µg/mL (≈ 2.73 µM), the MIC [1] is reported as 0.0312 µg/mL (≈ 0.0425 µM) and the MBC [2] is reported as 2 µg/mL (≈ 2.73 µM). It also gave an MIC [2] of 0.0156 µg/mL (≈ 0.0213 µM), an MBC [3] of 2 µg/mL (≈ 2.73 µM) and an MIC [3] of 0.0312 µg/mL (≈ 0.0425 µM). It also gave an MBC [4] of 2 µg/mL (≈ 2.73 µM), an MIC [4] of 0.0312 µg/mL (≈ 0.0425 µM) and an MBC [5] of 4 µg/mL (≈ 5.45 µM). The MIC [5] was 0.0312 µg/mL (≈ 0.0425 µM), the MBC [6] was 1 µg/mL (≈ 1.36 µM) and the MIC [6] was 0.0079 µg/mL (≈ 0.0108 µM). It also gave an MBC [7] of 1 µg/mL (≈ 1.36 µM), an MIC [7] of 0.0156 µg/mL (≈ 0.0213 µM) and an MBC [8] of 4 µg/mL (≈ 5.45 µM). For the same compound, the MIC [8] was 0.0312 µg/mL (≈ 0.0425 µM), the MBC [9] was 1 µg/mL (≈ 1.36 µM) and the MIC [9] was 0.0312 µg/mL (≈ 0.0425 µM). It also gave an MBC [10] of 4 µg/mL (≈ 5.45 µM), an MIC [10] of 0.0156 µg/mL (≈ 0.0213 µM) and an MBC [11] of 2 µg/mL (≈ 2.73 µM). The MIC [11] was 0.0156 µg/mL (≈ 0.0213 µM), the MBC [12] was 4 µg/mL (≈ 5.45 µM) and the MIC [12] was 0.0156 µg/mL (≈ 0.0213 µM). For the same compound, the MBC [13] was 4 µg/mL (≈ 5.45 µM), the MIC [13] was 0.0312 µg/mL (≈ 0.0425 µM) and the MBC [14] was 2 µg/mL (≈ 2.73 µM). The MIC [14] was 0.0079 µg/mL (≈ 0.0108 µM), the MBC [15] was 4 µg/mL (≈ 5.45 µM) and the MIC [15] was 0.0312 µg/mL (≈ 0.0425 µM). It also gave an MBC [16] of 2 µg/mL (≈ 2.73 µM), an MIC [16] of 0.0079 µg/mL (≈ 0.0108 µM) and an MBC [17] of 2 µg/mL (≈ 2.73 µM). The MIC [17] was 0.0312 µg/mL (≈ 0.0425 µM), the MIC [18] was 0.25 µg/mL (≈ 0.341 µM) and the MBC [19] was 2 µg/mL (≈ 2.73 µM). For the same compound, the MIC [19] was 0.0079 µg/mL (≈ 0.0108 µM), the MBC90 [20] was 4 µg/mL (≈ 5.45 µM) and the MIC90 [20] was 0.0312 µg/mL (≈ 0.0425 µM).

`CO/N=C(\C(=O)N[C@@H]1C(=O)N2C(C(=O)O)=C(CSc3nc(=O)c(O)nn3C)CS[C@H]12)c1csc(N)n1` [CEFTRIAXONE] showed an MBC [1] of 0.5 µg/mL (≈ 0.902 µM), an MIC [1] of 0.0625 µg/mL (≈ 0.113 µM) and an MBC [2] of 0.5 µg/mL (≈ 0.902 µM). The MIC [2] was 0.0312 µg/mL (≈ 0.0563 µM), the MBC [3] was 2 µg/mL (≈ 3.61 µM) and the MIC [3] was 0.0625 µg/mL (≈ 0.113 µM). It also gave an MBC [4] of 0.5 µg/mL (≈ 0.902 µM), an MIC [4] of 0.0625 µg/mL (≈ 0.113 µM) and an MBC [5] of 2 µg/mL (≈ 3.61 µM). For the same compound, the MIC [5] was 0.0312 µg/mL (≈ 0.0563 µM), the MBC [6] was 4 µg/mL (≈ 7.21 µM) and the MIC [6] was 0.0625 µg/mL (≈ 0.113 µM). The MBC [7] was 2 µg/mL (≈ 3.61 µM), the MIC [7] was 0.0312 µg/mL (≈ 0.0563 µM) and the MBC [8] was 2 µg/mL (≈ 3.61 µM). It also gave an MIC [8] of 0.0312 µg/mL (≈ 0.0563 µM), an MBC [9] of 0.5 µg/mL (≈ 0.902 µM) and an MIC [9] of 0.0156 µg/mL (≈ 0.0281 µM). For the same compound, the MBC [10] was 2 µg/mL (≈ 3.61 µM), the MIC [10] was 0.0312 µg/mL (≈ 0.0563 µM) and the MBC [11] was 0.5 µg/mL (≈ 0.902 µM). It also gave an MIC [11] of 0.0312 µg/mL (≈ 0.0563 µM), an MBC [12] of 2 µg/mL (≈ 3.61 µM) and an MIC [12] of 0.0312 µg/mL (≈ 0.0563 µM). It also gave an MBC [13] of 4 µg/mL (≈ 7.21 µM), an MIC [13] of 0.0312 µg/mL (≈ 0.0563 µM) and an MBC [14] of 1 µg/mL (≈ 1.8 µM). It also gave an MIC [14] of 0.0156 µg/mL (≈ 0.0281 µM), an MBC [15] of 2 µg/mL (≈ 3.61 µM) and an MIC [15] of 0.0312 µg/mL (≈ 0.0563 µM). The MBC [16] was 1 µg/mL (≈ 1.8 µM), the MIC [16] was 0.0312 µg/mL (≈ 0.0563 µM) and the MBC [17] was 4 µg/mL (≈ 7.21 µM). The MIC [17] was 0.125 µg/mL (≈ 0.225 µM), the MBC [21] was 2 µg/mL (≈ 3.61 µM) and the Activity [22] was 99.9%. For the same compound, the MIC [18] was 4 µg/mL (≈ 7.21 µM), the MBC [19] was 2 µg/mL (≈ 3.61 µM) and the MIC [19] was 0.0625 µg/mL (≈ 0.113 µM). For the same compound, the MBC90 [20] was 4 µg/mL (≈ 7.21 µM) and the MIC90 [20] was 0.0625 µg/mL (≈ 0.113 µM).

In the case of `C[C@H]1c2cccc(O)c2C(=O)C2=C(O)[C@]3(O)C(=O)C(C(N)=O)=C(O)[C@@H](N(C)C)[C@@H]3[C@@H](O)[C@@H]21.O` [DOXYCYCLINE], the MBC [1] is reported as 2 µg/mL, the MIC [1] is reported as 0.25 µg/mL and the MBC [2] is reported as 4 µg/mL. The MIC [2] was 0.125 µg/mL, the MBC [3] was 4 µg/mL and the MIC [3] was 0.125 µg/mL. For the same compound, the MBC [4] was 8 µg/mL, the MIC [4] was 0.125 µg/mL and the MBC [5] was 16 µg/mL. It also gave an MIC [5] of 0.25 µg/mL, an MBC [6] of 8 µg/mL and an MIC [6] of 0.125 µg/mL. The MBC [7] was 8 µg/mL, the MIC [7] was 0.125 µg/mL and the MBC [8] was 16 µg/mL. For the same compound, the MIC [8] was 0.25 µg/mL, the MBC [9] was 16 µg/mL and the MIC [9] was 0.25 µg/mL. For the same compound, the MBC [10] was 16 µg/mL, the MIC [10] was 0.125 µg/mL and the MBC [11] was 16 µg/mL. For the same compound, the MIC [11] was 0.125 µg/mL, the MBC [12] was 16 µg/mL and the MIC [12] was 0.125 µg/mL. The MBC [13] was 32 µg/mL, the MIC [13] was 0.125 µg/mL and the MBC [14] was 8 µg/mL. The MIC [14] was 0.0625 µg/mL, the MBC [15] was 32 µg/mL and the MIC [15] was 0.25 µg/mL. It also gave an MBC [16] of 8 µg/mL, an MIC [16] of 0.125 µg/mL and an MBC [17] of 16 µg/mL. The MIC [17] was 0.5 µg/mL, the MIC [18] was 0.25 µg/mL and the MBC [19] was 16 µg/mL. For the same compound, the MIC [19] was 0.0625 µg/mL, the MBC90 [20] was 16 µg/mL and the MIC90 [20] was 0.25 µg/mL.
